# Bioassay records from PubChem.
# An excerpt weighted towards active compounds, which were near 9.6% of everything screened.
# bCat KO growth = primary screen for growth suppressors in beta-catenin knockout HCT116 cells (colon tumor, human) | HCT116 beta-catenin knockout viability, CellTiter-Glo, 60 h; hits give low values | viability, % at 10 µM | hit rate 1.5% among 140,000 | AID 818, 2007;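 active = viability at or under a set limit, the compound median less 4 SD, cut at about 6% in these data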;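 also: 0% = Hyamine 1622 control at 20 µM and 100% = untreated cell control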
# TNAP inh hiacc = human TNAP enzyme inhibitors, primary screen, biochemical, luminescent, high phosphate acceptor level, uHTS. Alkaline phosphatase, tissue-nonspecific isozyme (Homo sapiens), P05186. purified TNAP, CDP-star luminescence, 1 M DEA. inhibition, % at 20 µM. hit rate 0.03% among 200,000. AID 1135, 2008;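 active = over 50% inhibition of tissue-nonspecific alkaline phosphatase at 20 µM in the single-dose screen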;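 also: plate controls were DMSO wells for no effect and EDTA-quenched wells as full inhibition for full effect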
# Target sequence (P05186 whole entry, looked up): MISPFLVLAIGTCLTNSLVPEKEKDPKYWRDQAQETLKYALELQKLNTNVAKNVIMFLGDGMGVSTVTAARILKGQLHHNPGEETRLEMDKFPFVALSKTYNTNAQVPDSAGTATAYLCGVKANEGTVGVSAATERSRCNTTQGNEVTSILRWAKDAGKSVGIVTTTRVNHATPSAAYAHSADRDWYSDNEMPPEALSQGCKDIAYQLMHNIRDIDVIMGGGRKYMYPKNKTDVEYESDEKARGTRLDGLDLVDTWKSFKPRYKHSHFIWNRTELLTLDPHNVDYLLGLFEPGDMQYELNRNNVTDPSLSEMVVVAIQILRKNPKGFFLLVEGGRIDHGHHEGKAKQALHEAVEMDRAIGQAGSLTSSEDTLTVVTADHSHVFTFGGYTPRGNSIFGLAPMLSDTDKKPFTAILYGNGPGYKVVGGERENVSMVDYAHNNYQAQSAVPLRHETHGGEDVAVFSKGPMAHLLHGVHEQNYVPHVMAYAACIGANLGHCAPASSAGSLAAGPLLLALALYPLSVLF
# HCT116 PTEN-null = growth suppression of PTEN-null HCT116, primary screen, cell-based, CellTiter-Glo; HCT116 PTEN-null viability, 60 h; hits give low values; hit rate 1.2% among 140,000; viability, % at 10 µM;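 active = viability at or below a set limit, 4 SD under the median of all tested compounds, cut at about 3.7% in these data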;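 also: PTEN knockout HCT116 line with beta catenin targeted HCT116 as companion control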
# TNAP inh noacc = human TNAP enzyme inhibitors, primary screen, biochemical, luminescent, no phosphate acceptor, uHTS | Alkaline phosphatase, tissue-nonspecific isozyme (Homo sapiens), P05186 | purified TNAP, CDP-star luminescence, 30 min | inhibition, % at 20 µM | hit rate 0.26% among 200,000;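 active = tissue-nonspecific alkaline phosphatase inhibition above about 50% at 20 µM in the single-dose screen, limit read from the data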;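 also: 0% = DMSO negative control and 100% = EDTA positive control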
# L major viab = Leishmania major promastigote growth inhibition, primary screen | Leishmania major promastigotes, resazurin fluorescence viability | inhibition, % at 10 µM | hit rate 9% among 200,000; in the data active = inhibition above about 50%;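 also: promastigotes grown with compound for 44 hours at 28 °C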
# TNAP act hi DEA = TNAP activators at high phosphate acceptor level, primary screen, biochemical, luminescence, uHTS | Alkaline phosphatase, tissue-nonspecific isozyme (Homo sapiens), P05186 | purified TNAP, CDP-star luminescence, 1 M DEA, 30 min; hits give high values; 0 = EDTA background, 1 = DMSO-only activity | activation factor at 20 µM | 200,000 tested, under 10 active | AID 1136, 2008;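 active = activation factor at least 2 at 20 µM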
#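 Measured by: Luminescent substrate turnover signal | Test system: Human TNAP | Input: TNAP 1/800 final | Dosing: 20 µM single point | Schedule: 30 min, room temperature | Controls: EDTA wells as negative control, DMSO wells as positive control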
# Starred values were filed as active, the others as inactive; x = not tested or not shown.
SMILES,bCat KO growth,TNAP inh hiacc,HCT116 PTEN-null,TNAP inh noacc,L major viab,TNAP act hi DEA
COc1ccc(NC(=S)N(Cc2cccnc2)Cc2ccco2)cc1,x,-2,x,-9,91*,1
O=C(COc1ccccc1)Nc1nnc(-c2ccc(Cl)s2)o1,100,-5,111,-15,-1,1.1
Cc1ccc(S(=O)(=O)NCC(=O)NCC(=O)OCC(=O)N2CC(=O)Nc3ccccc32)cc1C,x,-6,x,2,-11,1.1
CC1CCCCN1CC(=O)Nc1ccc(Oc2ccccc2)cc1 (stereo unspecified),89,-5,96,-15,96*,1.1
COc1ccc(Cn2c(-c3ccc(C)cc3)c[n+]3ccccc23)cc1,13,-2,16,2,100*,1
CCOC(=O)CN1C=C(c2ccc3ccccc3n2)C(C[N+](=O)[O-])c2ccccc21 (stereo unspecified),79,3,69,1,99*,1
CCN(C(=S)NCc1ccccc1)c1ccccc1,x,0,x,-14,24,1
Cc1nc(-c2cccc(NC(=O)c3cccs3)c2)cs1,98,-3,90,-10,5,1
O=C1c2ccccc2NC(c2ccc(Cl)cc2Cl)N1Cc1ccccc1 (stereo unspecified),51,-4,45,-10,82*,1
O=C1/C(=C\c2cccnc2)Sc2ccccc21,65,14,63,27,100*,0.9
Cc1ncc([N+](=O)[O-])n1Cc1ccc(Cl)cc1,x,-4,x,-2,83*,1
Clc1ccc(-c2c[n+](Cc3cccc(Cl)c3)c3n2CCC3)cc1,71,-7,60,-15,100*,1.1
O=C(CN(Cc1ccccc1Cl)C(=O)Cn1nnc(-c2cccs2)n1)NCC1CCCO1 (stereo unspecified),79,-3,92,-12,19,1
COc1ccc(-c2nn(-c3ccccc3)cc2CNC(=O)c2cccc([N+](=O)[O-])c2)cc1,74,4,72,-8,52*,1
O=C1c2ccccc2CN1CCSC(=S)N1CCOCC1,86,3,97,-3,-9,1
CCOc1cc(/C=N/NC(=O)c2cccnc2)ccc1OC(=O)c1ccco1,x,1,x,-7,1,1
COc1ccc(CNC[C@@H](CCCCN(C)Cc2ccc(OC)cc2)N2C[C@H](c3ccccc3)N(CCc3ccc(Cl)c(Cl)c3)C(=O)C2=O)cc1,x,-22,x,-37,100*,1.2
COc1cc(/C=C/c2nnc3c4ccccc4ncn23)cc(OC)c1OC,16,-4,15,-17,5,1
COc1ccc(/C=N/NC(=O)c2cc(-c3cccn3C)n[nH]2)cc1OC,89,3,89,94*,-9,1
Cc1cc(C)c2cccc(N)c2n1,x,-4,x,-6,-5,1
COc1cc(CNC2CCCC2)cc(Cl)c1OCc1ccccc1Cl,1.2*,-5,1.6*,-11,100*,1
COc1ccc(Cn2cc(C(=O)O)c(=O)c3ccccc32)cc1,x,-4,x,-11,-5,1
Cc1ccc(-c2csc3nc(SCC(N)=O)n(Cc4ccccc4)c(=O)c23)cc1,67,-6,55,-10,52*,1.1
Cc1nn2c(CN(C(=O)COc3ccccc3)c3ccccc3)nnc2c2ccccc12,92,0,93,-11,81*,1
O=[N+]([O-])c1cccc(S(=O)(=O)NCCCN2CCOCC2)c1,89,-4,92,-17,11,1
O=C(O)/C=C/c1ccccc1Oc1ccc(Cl)cc1Cl,x,-2,x,-3,-12,1
CCC1CCCCN1C(=O)c1ccc(OC2CCN(C(=O)C3CC3)CC2)cc1 (stereo unspecified),x,-3,x,-5,2,1
